# Measured values gathered from unrelated publications.
# Protocols differ between the studies behind these lines.
# Target: RAC-beta serine/threonine-protein kinase (AKT2, Homo sapiens, UniProt P31751)
Compound,test,conditions,endpoint,result
C[C@H]1CC[C@H](n2c3cnccc3c3cnc(Nc4ccc5c(n4)CCN(C(=O)CO)C5)nc32)CC1,cell-free assay,1 µM,remaining signal,100%
C1=C/COCc2cc(ccc2OCCN2CCCC2)Nc2nccc(n2)-c2cccc(c2)COC/1,binding,0.1 µM,remaining binding,100%
CN1CCN(C(=O)c2ccc(NC(=O)Nc3ccc(N(C)c4ccnc(Nc5ccc(CS(C)(=O)=O)cc5)n4)cc3)cc2)CC1,binding,1 µM,remaining binding,100%
COc1ccc2oc(-c3ccc4nc(N)oc4c3)c/c(=N\c3ccccc3NC(=O)CCN)c2c1,binding,1 µM,remaining binding,93%
C=CC(=O)N1CCC([C@@H]2CCNc3c(C(N)=O)c(-c4ccc(Oc5ccccc5)cc4)nn32)CC1,"enzyme activity, inhibitor",1 µM,inhibition,1%
C#Cc1cnc(Nc2ccnc(CO)c2)nc1Nc1ccccc1S(C)(=O)=NC#N (stereo not shown),cell-free assay,1 µM,remaining signal,100%
Cc1cc(-c2ccnc3[nH]cc(F)c23)cc(F)c1[C@@]1(O)[C@H](C)CN(C2CCS(=O)(=O)CC2)C[C@@H]1C,"enzyme activity, inhibitor",15 nM,remaining activity,93%
CCCCC(=O)Nc1ccc(-c2ccc3ncn(CCC)c(=O)c3c2)cn1,"binding, competition with immobilised ligand",0.5 µM,remaining binding,100%
N#Cc1ccc(NC(=O)Nc2ccccc2)cc1,"cell-free assay, competition with immobilised ligand",25 µM,remaining binding,92%
CC#CC(=O)N1CCC[C@H]1c1nc(-c2ccc(C(=O)Nc3ccccn3)cc2)c2c(N)nccn12,"enzyme activity, inhibitor",1 µM,inhibition,0%
